Where a SMILES comes first, the peptide text is derived from it. [ ]: non-standard residue; d: D form. Nva = CCC[C@H](N)C(=O)O
How the values were obtained:
[1] = test system: human induced pluripotent stem (iPS) cell-derived hepatocytes; test: MTT cytotoxicity assay; format: cell-based; conditions: ALY688 0.5 to 2000 nM, globular adiponectin 1 μg/mL; 4 and 24 h; Figure S1A
How it was run: (§1)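 iPS cell-derived human hepatocytes were exposed to test compound at 0.5, 1, 100, 500, 1000, 1500 and 2000 nM, to globular adiponectin 1 μg/mL, or to H₂O₂ 500 μM for 4 and 24 h. Viability was quantified by MTT formazan per manufacturer. Experiments were repeated at least three times; mean ± SEM.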

[2] = test system: STAM mice; test: STAM; format: in vivo, C57BL/6N mice
How it was run: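 Male C57BL/6N mice received 200 μg streptozotocin s.c. at 2 days after birth and were fed HFD (57 kcal% fat) from week 4 to week 9. From week 6 to week 9, mice received saline vehicle or test compound at 0.5 or 5 mg/kg/day, by daily s.c. injection or s.c. osmotic pump (0.25 μL/h); n=6/group. Read-outs were body weight during treatment, and terminal plasma ALT/AST (dry-chemistry analyser) and liver weight. Unpaired two-sided t-test.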

[3] = test system: mice with TAA-induced liver injury / CCl4-induced liver fibrosis; conditions: cited from earlier work
[4] = cited from earlier work
[5] = Pharmacokinetic study after single s.c. injection; format: in vivo, Sprague-Dawley rats; conditions: male, Sprague-Dawley, rat, plasma, sc, 10 mg/kg
How it was run: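 Male adult Sprague–Dawley rats (two per cage, 22–24°C, 12-h light cycle) received a single s.c. dose of 10 mg/kg. Plasma peptide was measured by LC–MS/MS. PK parameters were computed with values below LLOQ set to zero.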

[6] = test system: human induced pluripotent stem (iPS) cell-derived hepatocytes; test: LDH release cytotoxicity assay; format: cell-based; conditions: ALY688 0.5 to 2000 nM, globular adiponectin 1 μg/mL; 4 and 24 h; Figure S1B
How it was run: as §1, with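 “Cytotoxicity” for “Viability”, “quantified as LDH release” for “quantified”, “kit” for “MTT formazan”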

[7] = test system: CDAHFD-fed mice; test: CDAHF diet-induced mouse model of MASH; format: in vivo, C57BL/6N mice; conditions: 30 mg/kg/day oral dosing; Figure 2c-g
How it was run: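 Male C57BL/6N mice, 8 weeks old, fed a choline-deficient, low-methionine high-fat diet (60 kcal% fat) for 12 weeks. From week 3, obeticholic acid 30 mg/kg was given daily by oral gavage in 0.5% CMC/0.01% Tween-80 for 9 weeks. Vehicle-treated chow-fed mice served as negative controls (n=10/group). End-of-treatment read-outs were serum ALT/AST by commercial kits, liver weight, hepatic TG and H&E NAS scoring.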

[8] = test system: CDAHFD-fed mice; test: Hepatic fibrosis in CDAHF mouse model; format: in vivo, C57BL/6N mice; conditions: 30 mg/kg daily oral; Figure 3a-c
[9] = test system: liver of CDAHFD-fed mice; test: Hepatic gene expression in CDAHF mouse model; format: in vivo, C57BL/6N mice; conditions: RT-qPCR, 30 mg/kg oral
[10] = continuous infusion, high dose 5 mg/kg/day, vs control mice

## CCC[C@H](NC(=O)[C@@H]1CCCN1C(=O)[C@@H](NC(=O)[C@H](N)CC(N)=O)[C@@H](C)CC)C(=O)N[C@@H](CC(C)C)C(=O)N[C@@H](Cc1ccc(O)cc1)C(=O)N[C@H](CO)C(=O)N[C@@H](Cc1ccccc1)C(=O)N[C@@H](C)C(=O)N[C@H](CO)C(N)=O [ALY688] (H-[dN]IP[Nva]LY[dS]FA[dS]-NH2; N-terminus and C-terminus assumed)
[1]
  Cytotoxicity, MTT assay: No toxicity
[2]; 0.5 or 5 mg/kg/day, daily s.c. or osmotic pump, Figure 1b
  Body weight during the treatment period: did not induce change in body weight
[2]; [10]
  Serum ALT level: slightly lower levels of ALT without statistical significance
  Serum AST level: significantly reduced
[2]; daily s.c. injection, 0.5 or 5 mg/kg/day, vs vehicle
  Serum ALT and AST levels: did not affect
[3]
  Effect against TAA-induced liver injury and CCl4-induced liver fibrosis: liver protective effects
[4]
  Stability in mouse plasma: good stability
[5]
  half-life: 27 min
[6]
  Cytotoxicity, LDH release assay: No toxicity

## CC[C@H]1[C@@H](O)[C@@H]2[C@H](CC[C@]3(C)[C@@H]([C@H](C)CCC(=O)O)CC[C@@H]23)[C@@]2(C)CC[C@@H](O)C[C@@H]12 [OCA, obeticholic acid]
[7]
  Effect on alleviating MASH: did not show beneficial effects
[8]
  Hepatic fibrosis by histological examination: protective effects against hepatic fibrosis
[9]; Figure 4e
  Hepatic expression of fatty acid oxidation genes (Acot1, Acox1, Cyp4a12): restored
[9]; Figure 4f
  Hepatic expression of fibrosis-related genes (Tgfβ, Col1a1, Timp1): appeared to reduce the expression of most of these fibrotic genes, although without statistical significance
[9]; Figure 4g
  Expression of MASH-induced inflammatory genes: failed to reverse
